Assay results taken from ChEMBL document CHEMBL3259690, “Synthesis, structure-activity relationships, and biological studies of chromenochalcones as potential antileishmanial agents” (J Med Chem, 2014).

Tests used:
[1] = Apparent oral clearance in Syrian golden hamster at 100 mg/kg, po administered via gavage as single dose by HPLC-UV analysis; assay type: ADME, organism-based, Mesocricetus auratus; set-up: dose 100 mg/kg, route oral; conditions: in vivo
Procedure, shortened: (§1)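 Male Syrian golden hamsters (100 ± 15 g) given a single oral dose of 100 mg/kg. Plasma stored at −70 °C and assayed by HPLC-UV. Concentration–time profiles analysed non-compartmentally; values mean ± SD.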

[2] = In vitro metabolic stability in syrian golden hamster liver S9 fraction at 10 uM in absence of NADPH; assay type: ADME, Mesocricetus auratus; conditions: s9, 10 µM
Procedure, shortened: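 Hamster liver S9 (2 mg/mL protein), 50 mM Tris, 20 mM MgCl₂, 2 mM NADPH preincubated 10 min, then compound added at 10 μM final (1% organic) at 37 °C in triplicate. Sampled 0−60 min; no-NADPH control sampled at 0, 15, 30 and 60 min. Quenched with ice-cold methanol, extracted by LLE. Data as % parent remaining versus 0 min; testosterone as positive control.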

J774.A1 [3] = assay: Induction of nitric oxide production in mouse J774A1 cells infected with Leishmania donovani after 24 hrs by Griess reagent based spectrophotometric analysis relative to control; assay type: functional
Procedure, shortened: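 Infected J774A.1 macrophages (1 × 10⁶/mL) incubated with compound for 24 h; LPS 10 μg/mL as stimulant. Supernatant mixed 1:1 with Griess reagent at room temperature, absorbance at 540 nm, nitrite reported in μM. Normal, infected-untreated and infected-treated cells compared. Two independent experiments, mean ± SD; Student's t test against infected control.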

Leishmania donovani [4] = assay: Antileishmanial activity against Leishmania donovani MHOM/IN/80/Dd8 amastigotes infected in syrian golden hamster assessed as decrease in parasite count in spleen at 100 mg/kg/day, po for 5 days measured on day 28 after last dose administration by giemsa staining; assay type: functional; conditions: MHOM/IN/80/Dd8, Spleen
Procedure, shortened: (§2)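 Golden hamsters of either sex infected intracardially with 1 × 10⁷ L. donovani Dd8 amastigotes. After 15−20 days, pretreatment spleen biopsy; animals with +1 grade infection (5−10 amastigotes/100 spleen cell nuclei) used, 5−6 per compound. Aqueous suspensions dosed IP or PO for 5−10 consecutive days starting 2 days after biopsy. Splenic biopsies on day 7 and 28 after last dose, Giemsa counts; PI = 100 − [(ANAT×100)/(INAT×TIUC)].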

Leishmania donovani [5] = assay: Antileishmanial activity against Leishmania donovani MHOM/IN/80/Dd8 amastigotes infected in syrian golden hamster assessed as decrease in parasite count in spleen at 100 mg/kg/day, po for 5 days measured on day 7 after last dose administration by giemsa staining; assay type: functional; conditions: MHOM/IN/80/Dd8, Spleen; procedure, shortened: as §2
Leishmania donovani [6] = assay: Induction of early apoptosis in Leishmania donovani MHOM/IN/80/Dd8 promastigotes at 0.78 uM after 12 hrs by Annexin V-FITC/propidium iodide staining based flow cytometry (reference value: 13.70%); assay type: functional
J774.A1 [7] = assay: Decrease in TGF-beta production in mouse J774A1 cells infected with Leishmania donovani at IC50 concentration after 24 hrs by sandwich ELISA relative to control; assay type: functional
Procedure, shortened: (§3)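 J774A.1 macrophages (1 × 10⁶) infected with Leishmania at 1:10, treated in 6-well plates at the compound's IC₅₀ concentration, 37 °C, CO₂. Supernatants from normal, infected-untreated and infected-treated cells collected after 24 h. IL-12, TNF-α, IL-10 and TGF-β measured by sandwich ELISA at 450 nm, in pg/mL. Two independent experiments in duplicate, mean ± SD; Student's t test against infected control.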

Albumin = Albumin (Bos taurus, UniProt P02769); assay: Binding affinity to bovine serum albumin at 1 mmol/L by fluorescence spectrophotometer analysis; assay type: ADME; conditions: cattle, isolated protein, 1000 µM
Procedure, shortened: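 BSA at 1.00 × 10⁻⁵ mol/L in 0.10 M Tris-HCl, pH 7.4, titrated with successive additions of 1.00 × 10⁻³ mol/L compound stock. Excitation at 280 nm, emission recorded 300−450 nm. Quenching analysed by Stern–Volmer and modified Stern–Volmer equations (τ₀ = 10⁻⁸ s).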

Leishmania donovani [8] = assay: Induction of apoptosis in Leishmania donovani MHOM/IN/80/Dd8 promastigotes assessed as drop in mitochondrial membrane potential at 0.78 uM after 72 hrs by JC-1 dye based flow cytometry (reference value: 5.87%); assay type: functional
Leishmania donovani [9] = assay: Antileishmanial activity against intracellular amastigote form of Leishmania donovani MHOM/IN/80/Dd8 expressing luciferase gene infected in mouse J774A1 cells after 72 hrs by luminescence analysis; assay type: functional, organism-based; conditions: MHOM/IN/80/Dd8, J774.A1, 72 h
Procedure, shortened: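 J774A.1 macrophages (4 × 10⁴/mL, RPMI-1640 + 10% HIFBS, 37 °C, 5% CO₂), after 24 h infected with stationary-phase luciferase promastigotes (4 × 10⁵/mL). Free parasites washed off after 24 h. Compound added at up to 7 dilutions from 40 μM for 72 h. Luminescence read after Steady Glo in PBS. IC₅₀ from four-parameter Hill fit; at least duplicate measurements.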

[10] = Terminal half life in Syrian golden hamster at 100 mg/kg, po administered via gavage as single dose by HPLC-UV analysis; assay type: ADME, organism-based, Mesocricetus auratus; set-up: dose 100 mg/kg, route oral; conditions: in vivo, read-out: beta t1/2 (converted); procedure, shortened: as §1
Leishmania donovani [11] = assay: Induction of early apoptosis in Leishmania donovani MHOM/IN/80/Dd8 promastigotes at 0.78 uM after 72 hrs by Annexin V-FITC/propidium iodide staining based flow cytometry (reference value: 13.70%); assay type: functional
J774.A1 [12] = assay: Increase in TNF-alpha production in mouse J774A1 cells infected with Leishmania donovani at IC50 concentration after 24 hrs by sandwich ELISA relative to control; assay type: functional; procedure, shortened: as §3

Chain of Albumin (P02769 whole entry): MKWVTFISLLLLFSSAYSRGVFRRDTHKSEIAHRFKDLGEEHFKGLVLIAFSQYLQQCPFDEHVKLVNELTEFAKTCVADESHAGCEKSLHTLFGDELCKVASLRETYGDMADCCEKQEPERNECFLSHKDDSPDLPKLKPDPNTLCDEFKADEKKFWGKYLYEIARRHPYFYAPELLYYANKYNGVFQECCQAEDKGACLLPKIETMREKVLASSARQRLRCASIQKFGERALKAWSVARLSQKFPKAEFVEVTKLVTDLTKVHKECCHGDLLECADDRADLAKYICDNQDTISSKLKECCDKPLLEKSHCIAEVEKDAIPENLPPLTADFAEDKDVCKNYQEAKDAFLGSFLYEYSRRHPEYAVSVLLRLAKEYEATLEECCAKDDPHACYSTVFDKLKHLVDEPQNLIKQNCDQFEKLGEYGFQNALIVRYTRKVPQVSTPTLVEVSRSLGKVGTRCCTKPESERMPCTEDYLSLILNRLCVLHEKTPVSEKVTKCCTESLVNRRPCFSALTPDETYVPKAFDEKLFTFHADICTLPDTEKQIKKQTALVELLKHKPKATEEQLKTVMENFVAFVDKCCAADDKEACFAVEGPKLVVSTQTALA

Question: Which results are given for CC(C)=CCCC1(C)C=Cc2c(ccc(C(=O)/C=C/c3cccnc3)c2O)O1 (centres undefined)?
Answer: CL/F [1]: 464 mL/min/kg; Stability [2]: Stable; fold change (FC) (J774.A1 [3]): 6.3; inhibition in vivo at 100 mg/kg/day (Leishmania donovani [4]): 84.5%; inhibition in vivo at 100 mg/kg/day (Leishmania donovani [5]): 84.7%; Activity (Leishmania donovani [6]): 28.93%; fold change (FC) (J774.A1 [7]): 4.08; KSV (Albumin): 2.7 ×10⁵ L/mol; Kq (Albumin): 2.7 ×10¹³ L/mol/s; Activity (Leishmania donovani [8]): 69.59%; IC50 (Leishmania donovani [9]): 5.4 µM; half-life [10]: 7.4 h; Activity (Leishmania donovani [11]): 66.14%; fold change (FC) (J774.A1 [12]): 11.6
